# “And” between values parts separate entries of the source, which are not always exact repeats. Identical values can stand only once.
# How the values were obtained:
# [1] = system: HEC1A endometrial carcinoma FGFR2 wt xenograft; assay: HEC1A xenograft tumor growth; type: in vivo, mice; settings: for Best T/C%: HEC1A
# Summary of the method: (§1)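 Female NCr-nu/nu mice (6 weeks old, specific pathogen free) received subcutaneous flank tumor fragments. Tumors were measured by caliper twice weekly, with volume = (length × width²)/2. Best %T/C = (median treated volume / median control volume) × 100.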
# [2] = system: MNK45 gastric carcinoma FGFR2 wt xenograft; assay: MNK45 xenograft tumor growth; type: in vivo, mice
# Summary of the method: as §1
# [3] = system: MFE296 endometrial carcinoma FGFR2 mutated xenograft; assay: MFE296 xenograft tumor growth; type: in vivo, mice
# Summary of the method: as §1
# [4] = molecular target: VEGFR1-3 tyrosine kinases; settings: biochemical assays; cited from earlier work
# [5] = system: H1299 (NSCLC) FGFR1 wt xenograft; assay: H1299 xenograft tumor growth; type: in vivo, mice; settings: for Best T/C%: day 38 after implant
# Summary of the method: as §1
# [6] = system: H1299 cells; assay: cell cycle perturbation, flow cytometry of DNA content, H1299; type: cell-based, human; settings: H1299, 10 μM (IC50); 4, 24, 48 and 72 hours
# [7] = after 21 days of treatment, just before the daily oral dose of 10 mg, cited from earlier work
# [8] = system: breast cancer patients with FGF-aberrant (FGFR1 and/or FGF3/4/19 gene amplified) tumors; settings: among 12 breast cancer patients with FGF-aberrant tumors; cited from earlier work
# [9] = pharmacokinetics after 12 daily oral doses in lung xenograft bearing mice; type: in vivo; settings: for tumor/plasma ratio: lung xenografts
# [10] = system: H1299 cells; assay: TUNEL apoptosis assay, H1299; type: cell-based, human; settings: H1299, 10 μM (IC50); 4, 24, 48 and 72 hours
# [11] = system: FGFR1 amplified and FGFR2 amplified or mutated cancer cell lines; assay: cell viability assay; type: cell-based, human
# Summary of the method: (§2)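 Cell lines were grown in RPMI with 1% glutamine and 10% FBS. Cells were exposed to test compound (0.01–50 μM; 10 mM DMSO stock) 48 h after seeding. MTS was added 72 h after treatment and read at 490 nm after 2 h incubation. IC50 was calculated by software and reported as arithmetic mean + SEM.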
# [12] = system: DMS114 cells; assay: cell viability assay; type: cell-based; settings: Homo sapiens, DMS-114
# Summary of the method: as §2
# [13] = molecular target: PDGFRα/β tyrosine kinases; settings: biochemical assays; cited from earlier work
# [14] = system: H1581 (NSCLC) FGFR1 amplified xenograft; assay: H1581 xenograft tumor growth; type: in vivo, mice; settings: for Best T/C%: day 27 after implant
# Summary of the method: as §1
# [15] = system: DMS114 (SCLC) FGFR1 amplified xenograft; assay: DMS114 xenograft tumor growth; type: in vivo, mice
# Summary of the method: as §1
# [16] = system: DMS114 cells; assay: TUNEL apoptosis assay, DMS114; type: cell-based, human; settings: DMS114, 1 μM (IC50); 4, 24, 48 and 72 hours
# [17] = system: SNU16 gastric carcinoma FGFR2 amplified xenograft; assay: SNU16 xenograft tumor growth; type: in vivo, mice; settings: day 30 after implant
# Summary of the method: as §1
# [18] = system: H1299 cells; assay: cell viability assay; type: cell-based; settings: Homo sapiens, NCI-H1299
# Summary of the method: as §2
# [19] = molecular target: FGFR1-3 tyrosine kinases; settings: biochemical assays; cited from earlier work
# [20] = system: tumor type cell lines with wt FGFR1 and wt FGFR2; assay: cell viability assay; type: cell-based; settings: Homo sapiens, 72 h
# Summary of the method: as §2
# [21] = system: DMS114 cells; assay: cell cycle perturbation, flow cytometry of DNA content, DMS114; type: cell-based, human; settings: DMS114, 1 μM (IC50); starting at 24 hours and persisting up to 48 hours
# [22] = NCr-nu/nu, mouse, tumor and plasma, po
compound,measurement,setting,value
CNC(=O)c1cccc2cc(Oc3ccnc4cc(OCC5(N)CC5)c(OC)cc34)ccc12 [lucitanib],tumor regressions,"[1]; HEC1A wt FGFR2, 20 mg/kg (data not shown)",2 out of 10 mice
same,Best T/C%,"[1]; 2.5 mg/kg orally daily for 30 days, day 45 after implant",29 (45) %
same,Best T/C%,"[1]; 5 mg/kg orally daily for 30 days, day 47 after implant",17 (47) %
same,Best T/C%,"[1]; 10 mg/kg orally daily for 30 days, day 45 after implant",12 (45) %
same,Best T/C%,"[1]; 20 mg/kg orally daily for 30 days, day 49 after implant",10 (49) %
same,Best T/C%,"[2]; MNK45, 2.5 mg/kg orally daily for 30 days, day 28 after implant",22 (28) %
same,Best T/C%,"[2]; MNK45, 5 mg/kg orally daily for 30 days, day 28 after implant",12 (28) %
same,Best T/C%,"[2]; MNK45, 10 mg/kg orally daily for 30 days, day 32 after implant",10 (32) %
same,Best T/C%,"[2]; MNK45, 20 mg/kg orally daily for 30 days, day 32 after implant",7 (32) %
same,tumor regressions,"[2]; MNK45 wt FGFR2, 20 mg/kg (data not shown)",3 out of 10 mice
same,Best T/C%,"[3]; MFE296, 2.5 mg/kg orally daily for 30 days, day 28 after implant",36 (28) %
same,Best T/C%,"[3]; MFE296, 5 mg/kg orally daily for 30 days, day 25 after implant",34 (25) %
same,Best T/C%,"[3]; MFE296, 10 mg/kg orally daily for 30 days, day 30 after implant",22 (30) %
same,Best T/C%,"[3]; MFE296, 20 mg/kg orally daily for 30 days, day 25 after implant",17 (25) %
same,Kd,[4],< 100 nM
same,Best T/C%,"[5]; H1299, 2.5 mg/kg orally daily for 30 days",55 (38) %
same,Best T/C%,"[5]; H1299, 5 mg/kg orally daily for 30 days",41% and 41 (38) %
same,Best T/C%,"[5]; H1299, 10 mg/kg orally daily for 30 days",28 (38) %
same,Best T/C%,"[5]; H1299, 20 mg/kg orally daily for 30 days",24 (38) %
same,tumor regressions,"[5]; H1299 lung xenograft, any dose schedule, best effect tumor stabilization",No tumor regressions
same,perturbation of the cell cycle,[6],late S-G2/M blockade
same,tumor drug concentration relative to concomitant plasma drug concentration,[7],25 fold
same,tumor drug concentration,[7]; breast cancer biopsy from a person,11 µM
same,confirmed objective RECIST responses,[8],4
same,unconfirmed objective RECIST responses,[8],2
same,tumor/plasma ratio,[9]; 4 hours after the last of 12 daily oral doses,2.5
same,tumor/plasma ratio,[9]; 24 hours after the last of 12 daily oral doses,24.8
same,tumor drug concentration at 4 hours relative to in vitro IC50,"[9]; FGFR1 amplified H1581 and DMS114 tumors, higher than IC50 values",3 to 26 fold
same,Kp at 4 h,[9]; [22],2.5 ± 0.7
same,Kp at 24 h,[9]; [22],24.8 ± 7.4
same,apoptosis by TUNEL assay,[10],no apoptosis was detected
same,IC50 lower in FGFR2 amplified or mutated cell lines than in FGFR2 wt cells,[11]; FGFR2 amplified or mutated cell lines vs FGFR2 wt cells,10 fold
same,IC50,"[11]; Homo sapiens, 72 h",45 to 3160 nM
same,IC50,[12],1000 nM
same,Kd,[13],< 100 nM
same,Best T/C%,"[14]; H1581, 2.5 mg/kg orally daily for 30 days",46 (27) %
same,Best T/C%,"[14]; H1581, 5 mg/kg orally daily for 30 days",24% and 24 (27) %
same,Best T/C%,"[14]; H1581, 10 mg/kg orally daily for 30 days",21 (27) %
same,Best T/C%,"[14]; H1581, 20 mg/kg orally daily for 30 days",16 (27) %
same,tumor regressions,"[14]; H1581 lung xenograft, any dose schedule, best effect tumor stabilization",No tumor regressions
same,Best T/C%,"[15]; DMS114, 2.5 mg/kg orally daily for 30 days, day 44 after implant",45 (44) %
same,Best T/C%,"[15]; DMS114, 5 mg/kg orally daily for 30 days, day 46 after implant",20% and 20 (46) %
same,Best T/C%,"[15]; DMS114, 10 mg/kg orally daily for 30 days, day 44 after implant",16 (44) %
same,Best T/C%,"[15]; DMS114, 20 mg/kg orally daily for 30 days, day 44 after implant",12 (44) %
same,tumor regressions,"[15]; DMS114 lung xenograft, any dose schedule, best effect tumor stabilization",No tumor regressions
same,apoptosis by TUNEL assay,[16],no apoptosis was detected
same,Best T/C%,"[17]; SNU16, 2.5 mg/kg orally daily for 30 days",40 (30) %
same,Best T/C%,"[17]; SNU16, 5 mg/kg orally daily for 30 days",32 (30) %
same,Best T/C%,"[17]; SNU16, 10 mg/kg orally daily for 30 days",16 (30) %
same,Best T/C%,"[17]; SNU16, 20 mg/kg orally daily for 30 days",14 (30) %
same,IC50,[18],10 µM
same,Kd,[19],< 100 nM
same,IC50,[20],3 to 23 µM
same,perturbation of the cell cycle,[21],G1 block
